Laboratory results as given in ChEMBL document CHEMBL4152367, “Discovery of a Potent Thiazolidine Free Fatty Acid Receptor 2 Agonist with Favorable Pharmacokinetic Properties” (J Med Chem, 2018).
Calls of active or inactive are those of the source. No cut-off for these calls is given here.

Key:
[1] = Metabolic stability in mouse liver microsomes assessed as compound remaining at 1 uM after 1 hr by HPLC method; format: ADME, microsome; settings: read-out: Stability
Summary of the method: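 Mouse liver microsomes 0.5 mg/mL with 1 µM test compound in 0.1 M PBS pH 7.4 plus NADPH. Pre-incubated 5 min at 37 °C before microsome addition, then 1 h at 37 °C with shaking. Quenched with ice-cold MeOH/MeCN 1:1, centrifuged; HPLC analysis relative to the 0 min sample.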

[2] = biological target: Free fatty acid receptor 1 (Homo sapiens) (UniProt O14842); assay: Antagonist activity at human FFA1 receptor expressed in HEK293 cells assessed as inhibition of linoleic acid-induced calcium flux at 10 uM by fluorimetry; format: functional, cell-based
Sequence of Free fatty acid receptor 1 (Homo sapiens) (O14842 whole entry): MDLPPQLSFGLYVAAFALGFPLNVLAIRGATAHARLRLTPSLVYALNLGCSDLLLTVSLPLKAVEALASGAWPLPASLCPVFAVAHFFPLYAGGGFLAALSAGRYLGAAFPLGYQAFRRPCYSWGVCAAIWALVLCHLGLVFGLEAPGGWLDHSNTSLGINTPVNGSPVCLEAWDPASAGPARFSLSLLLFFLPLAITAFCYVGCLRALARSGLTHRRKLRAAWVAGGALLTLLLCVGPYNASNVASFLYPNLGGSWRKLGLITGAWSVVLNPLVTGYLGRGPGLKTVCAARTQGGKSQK

[3] = biological target: T1, Oxysterols receptor LXR-beta (Homo sapiens) (UniProt P55055); assay: Antagonist activity at human LXRbeta expressed in Escherichia coli assessed as inhibition of T0901317-induced calcium flux at 10 uM by fluorimetry
T1 sequence (whole entry): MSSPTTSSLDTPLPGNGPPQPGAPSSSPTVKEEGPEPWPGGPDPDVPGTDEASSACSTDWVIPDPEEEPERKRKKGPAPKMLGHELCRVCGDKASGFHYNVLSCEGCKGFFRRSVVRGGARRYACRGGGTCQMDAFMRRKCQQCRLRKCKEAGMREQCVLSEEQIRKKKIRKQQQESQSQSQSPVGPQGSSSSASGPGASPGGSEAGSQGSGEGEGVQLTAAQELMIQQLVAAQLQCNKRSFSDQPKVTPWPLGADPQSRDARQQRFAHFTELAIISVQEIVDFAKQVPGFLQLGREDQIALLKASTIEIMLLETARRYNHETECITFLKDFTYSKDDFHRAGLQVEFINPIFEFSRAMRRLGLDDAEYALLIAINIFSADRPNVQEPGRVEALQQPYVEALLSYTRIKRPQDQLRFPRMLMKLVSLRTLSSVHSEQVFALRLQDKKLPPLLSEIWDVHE

[4] = AUC (0 to infinity) in Balb/c mouse at 10 mg/kg, po by HPLC-MS/MS analysis; format: ADME, organism-based; set-up: dose 10 mg/kg, route oral, time infinity; settings: in vivo
Summary of the method: (§1)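 Balb/c mice dosed at 5 mg/kg iv or 10 mg/kg po. Plasma concentrations over time used to derive t1/2, AUC0–∞, Vd and total clearance (iv), and tmax, Cmax, AUC0–∞ and oral bioavailability (po).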

[5] = biological target: T1, Oxysterols receptor LXR-beta (Homo sapiens); assay: Agonist activity at human LXRbeta expressed in Escherichia coli assessed as induction of calcium flux at 10 uM by fluorimetry
[6] = Oral bioavailability in Balb/c mouse at 10 mg/kg by HPLC-MS/MS analysis; format: ADME, organism-based; settings: in vivo; summary of the method: as §1
[7] = Tmax in Balb/c mouse at 10 mg/kg, po by HPLC-MS/MS analysis; format: ADME, organism-based; settings: in vivo; summary of the method: as §1
[8] = Half life in Balb/c mouse at 5 mg/kg, iv by HPLC-MS/MS analysis; format: ADME, organism-based; settings: in vivo; summary of the method: as §1
[9] = biological target: T2, Free fatty acid receptor 4 (Homo sapiens) (UniProt Q5NUL3); assay: Agonist activity at human FFA4 receptor expressed in HEK293 cells assessed as induction of calcium flux at 10 uM by fluorimetry; format: functional, cell-based
T2 sequence (whole entry): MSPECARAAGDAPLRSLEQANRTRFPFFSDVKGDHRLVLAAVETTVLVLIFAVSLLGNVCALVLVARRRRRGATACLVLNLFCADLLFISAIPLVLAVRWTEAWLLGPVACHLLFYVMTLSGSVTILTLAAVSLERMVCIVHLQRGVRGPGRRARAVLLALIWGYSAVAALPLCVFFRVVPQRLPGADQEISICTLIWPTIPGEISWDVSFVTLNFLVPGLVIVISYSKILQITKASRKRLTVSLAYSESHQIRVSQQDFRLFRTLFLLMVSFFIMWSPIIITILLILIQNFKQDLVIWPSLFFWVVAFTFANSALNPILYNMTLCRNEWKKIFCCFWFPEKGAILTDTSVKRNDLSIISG

[10] = biological target: T3, Peroxisome proliferator-activated receptor gamma (Homo sapiens) (UniProt P37231); assay: Agonist activity at human PPARgamma expressed in Escherichia coli assessed as induction of calcium flux at 10 uM by fluorimetry
T3 sequence (whole entry): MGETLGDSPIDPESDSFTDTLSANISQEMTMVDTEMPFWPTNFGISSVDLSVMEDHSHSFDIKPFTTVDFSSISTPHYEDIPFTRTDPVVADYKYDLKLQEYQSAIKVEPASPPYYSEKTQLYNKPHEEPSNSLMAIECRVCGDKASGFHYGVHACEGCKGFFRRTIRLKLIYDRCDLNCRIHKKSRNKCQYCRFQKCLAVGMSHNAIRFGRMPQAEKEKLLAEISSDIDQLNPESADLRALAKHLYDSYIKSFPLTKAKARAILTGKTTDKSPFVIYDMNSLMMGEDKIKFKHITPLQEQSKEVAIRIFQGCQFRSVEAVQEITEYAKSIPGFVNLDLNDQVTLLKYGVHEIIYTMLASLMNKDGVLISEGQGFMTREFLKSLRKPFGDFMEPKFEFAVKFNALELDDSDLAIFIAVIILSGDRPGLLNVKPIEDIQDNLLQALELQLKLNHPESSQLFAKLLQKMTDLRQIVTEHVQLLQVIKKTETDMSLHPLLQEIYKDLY

[11] = biological target: Free fatty acid receptor 1 (Homo sapiens) (UniProt O14842); assay: Agonist activity at human FFA1R expressed in HEK293 cells assessed as induction of calcium flux at 10 uM by fluorimetry; format: functional, cell-based
[12] = AUC (0 to infinity) in Balb/c mouse at 5 mg/kg, ip by HPLC-MS/MS analysis; format: ADME, organism-based; set-up: dose 5 mg/kg, time infinity, route intraperitoneal; settings: in vivo
[13] = Chemical stability of the compound in FaSSIF after 2 hrs; format: physicochemical; settings: read-out: Stability
Summary of the method: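 Simulated-fluid stability: 50 µM compound in FaSSIF or FaSSGF (from 10 mM DMSO stock), shaken at 37 °C for 0 and 120 min. Quenched with acetonitrile containing 0.5% HCOOH, centrifuged, supernatant by HPLC. Stability from peak area relative to the 0 min sample; duplicates, mean reported.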

[14] = biological target: T3, Peroxisome proliferator-activated receptor gamma (Homo sapiens); assay: Antagonist activity at human PPARgamma expressed in Escherichia coli assessed as inhibition of rosiglitazone-induced calcium flux at 10 uM by fluorimetry
[15] = biological target: T2, Free fatty acid receptor 4 (Homo sapiens); assay: Antagonist activity at human FFA4 receptor expressed in HEK293 cells assessed as inhibition of GW9508-induced of calcium flux at 10 uM by fluorimetry; format: functional, cell-based

In the case of `Cc1noc(C)c1-c1ccc(C(=O)N2[C@@H](c3ccccc3Cl)SC[C@H]2C(=O)O)cc1`, the remaining at 1 h, 1 µM [1] is reported as 82%, the inhibition [2] is reported as “inactive” and the inhibition [3] is reported as “inactive”. The AUC(0-inf) [4] was 2.6 µg·h/mL, the Activity [5] was “inactive” and the bioavailability [6] was 32%. For the same compound, the Tmax [7] was 0.25 h, the half-life [8] was 2.3 h and the Activity [9] was “inactive”. For the same compound, the Activity [10] was “inactive”, the Activity [11] was “inactive” and the AUC(0-inf) [12] was 1.01 µg·h/mL. The remaining at 2 h [13] was 95%, the inhibition [14] was “inactive” and the inhibition [15] was “inactive”.
